In ChEMBL document CHEMBL1938290, “Synthesis of 5-benzyl-2-phenylpyrazolo[1,5-a]pyrazin-4,6(5H,7H)-dione derivatives and discovery of an apoptosis inducer for H322 lung cancer cells” (Bioorg Med Chem Lett, 2012):
Calls of active or inactive are those of the source. The calls are words filed in the database; no cut-off is given here.

Columns and labels:
A549 [1] = experiment: Cytotoxicity against human A549 cells expressing wild type p53 at 40 uM after 48 hrs by SRB assay; assay type: functional, cell-based
Outline: (§1)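 A549 (p53 wild-type) lung cancer cells exposed to compound at 20 or 40 µM for 24 or 48 h respectively. Growth/viability then measured by SRB staining with a spectrophotometric read-out, expressed as % of untreated control.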

A549 [2] = experiment: Cytotoxicity against human A549 cells expressing wild type p53 at 20 uM after 24 hrs by SRB assay; assay type: functional, cell-based; outline: as §1
[3] = (§2) Cytotoxicity against human NCI-H322 cells expressing p53 mutant after 24 hrs by SRB assay; assay type: functional, cell-based; details: NCI-H322, 24 h
Outline: (§3)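 H322 cells exposed to 10, 20, 30 or 40 µM, alongside untreated control, for 24 h. SRB viability read by spectrophotometer. Mean ± SE, n = 3. IC50 taken from the dose–response at 24 h.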

NCI-H322 [4] = experiment: as §2; assay type: functional, cell-based; outline: as §3
NCI-H322 [5] = experiment: Induction of apoptosis in human NCI-H322 cells assessed as chromatin condensation at 10 to 40 uM after 24 hrs by Hoechst 33258 staining-based fluorescent microscopy; assay type: functional, cell-based
Outline: (§4)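 H322 cells cultured 24 h with compound or vehicle (0.1% DMSO), then stained with Hoechst 33258. Viewed by fluorescence microscopy at 400×, scoring condensed chromatin and nuclear granulation (blue fluorescence). Apoptotic cell ratio expressed vs control as mean ± SE, n = 3.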

NCI-H322 [6] = experiment: Induction of apoptosis in human NCI-H322 cells assessed as nuclear granulation at 10 to 40 uM after 24 hrs by Hoechst 33258 staining-based fluorescent microscopy; assay type: functional, cell-based; outline: as §4
HUVEC = experiment: Cytotoxicity against HUVEC up to 40 uM by SRB assay; assay type: cell-based; details: human
[7] = Solubility of the compound; assay type: physicochemical
NCI-H322 [8] = experiment: Cytotoxicity against human NCI-H322 cells expressing p53 mutant at 20 uM after 24 hrs by SRB assay; assay type: functional, cell-based
Outline: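 H322 (p53-mutant) cells treated at 20 µM or left untreated for 24 h. Viability measured by SRB assay and given as % of untreated control. Mean ± SE, n = 3, significance P < 0.05 vs control.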

SMILES	Activity (A549 [1])	Activity (A549 [2])	other results
O=C1Cn2nc(-c3ccc(Cl)cc3)cc2C(=O)N1CCc1ccccc1	inactive	inactive	–
COc1cccc(CCN2C(=O)Cn3nc(-c4ccccc4)cc3C2=O)c1	inactive	inactive	–
COc1ccc(-c2cc3n(n2)CC(=O)N(CCc2ccccc2)C3=O)cc1	inactive	inactive	IC50 [3]: 28.5 µM; Activity (NCI-H322 [4]): Dose-dependent effect; Activity (NCI-H322 [5]): Active; Activity (NCI-H322 [6]): Active; Activity (HUVEC): Non-toxic
COc1ccc(-c2cc3n(n2)CC(=O)N(CCc2ccc(F)cc2)C3=O)cc1	inactive	inactive	–
O=C1Cn2nc(-c3ccc(Cl)cc3)cc2C(=O)N1Cc1ccccc1	inactive	inactive	–
COc1ccc(-c2cc3n(n2)CC(=O)N(Cc2ccccc2)C3=O)cc1	inactive	inactive	solubility [7]: Insoluble; Activity (NCI-H322 [8]): Active
O=C1Cn2nc(-c3ccccc3)cc2C(=O)N1CCc1ccc(F)cc1	inactive	inactive	–
O=C1Cn2nc(-c3ccc(Cl)cc3)cc2C(=O)N1CCc1ccc(F)cc1	inactive	inactive	–
O=C1Cn2nc(-c3ccccc3)cc2C(=O)N1CCc1ccccc1	inactive	inactive	–
O=C1Cn2nc(-c3ccccc3)cc2C(=O)N1Cc1ccccc1	inactive	inactive	–
COc1ccc(-c2cc3n(n2)CC(=O)N(CCc2cccc(OC)c2)C3=O)cc1	inactive	inactive	–
COc1cccc(CCN2C(=O)Cn3nc(-c4ccc(Cl)cc4)cc3C2=O)c1	inactive	inactive	–
